Laboratory results published in ChEMBL document CHEMBL1909519, “L-Proline anchored multicomponent synthesis of novel pyrido[2,3-a]carbazoles; investigation of in vitro antimicrobial, antioxidant, cytotoxicity and structure activity relationship studies” (Eur J Med Chem, 2011).
Converted amounts (≈) assume the structure as drawn. The source made the active and inactive calls. The rule behind the calls is not given here.

How the values were obtained:
SK-OV-3 = assay: Cytotoxicity against human SKOV3 cells up to 50 ug/ml after 48 hrs by SRB assay; type: functional, cell-based
Outline: (§1)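 Cells in RPMI-1640 with 10% heat-inactivated FBS, 1 mM NaHCO3, 2 mM L-glutamine, 37 °C, 5% CO2; seeded (B16F10 5 × 10⁴ cells/mL, others 1 × 10⁵ cells/mL), 24 h, then compounds in DMSO at 1.56–50 for 48 h, triplicate wells. TCA fixation, SRB staining 30 min, tris extraction, OD 520 nm; IC50 by linear regression, mean ± SD of three independent experiments; cisplatin positive control.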

Escherichia coli [1] = assay: Antibacterial activity against Escherichia coli after 24 hrs by agar disk diffusion assay; type: functional
Outline: (§2)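 Gram-negative clinical isolates (PSG Hospital, Coimbatore) tested by agar well diffusion on nutrient agar. Compounds dissolved in DMSO at 0 (control), 25, 50, 75, 100; DMSO was the negative control and ciprofloxacin ([…]) the positive control. Incubation 37 ± 2 °C for 24 h, then inhibition zone diameter measured in mm.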

Staphylococcus aureus [2] = assay: Antibacterial activity against Staphylococcus aureus after 24 hrs by agar disk diffusion assay; type: functional
Outline: (§3)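 Agar well diffusion on nutrient agar against Gram-positive clinical isolates (PSG Hospital, Coimbatore). Compounds in DMSO tested at 0 (control), 25, 50, 75, 100; DMSO as solvent and negative control; ciprofloxacin ([…]) as positive control. Plates incubated 37 ± 2 °C, 24 h; zone of inhibition diameter read in mm.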

Candida albicans [3] = assay: Antifungal activity against Candida albicans at 100 ug/ml after 48 hrs by agar disk diffusion assay; type: functional; conditions: read-out: DIZ
Outline: (§4)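 Fungal isolates (PSG Hospital, Coimbatore) grown on Sabouraud dextrose agar; agar well diffusion with compounds in DMSO at 0 (control), 25, 50, 75, 100. DMSO negative control, fluconazole ([…]) positive control. Plates held 28 ± 2 °C for 48 h; zone of inhibition diameter recorded in mm.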

Enterococcus faecalis [4] = assay: Antibacterial activity against Enterococcus faecalis at 100 ug/ml after 24 hrs by agar disk diffusion assay; type: functional; conditions: read-out: DIZ; outline: as §3
Staphylococcus aureus [5] = assay: Antibacterial activity against Staphylococcus aureus at 100 ug/ml after 24 hrs by agar disk diffusion assay; type: functional; conditions: read-out: DIZ; outline: as §3
HCT-15 [6] = assay: Cytotoxicity against human HCT15 cells up to 50 ug/ml after 48 hrs by SRB assay; type: functional, cell-based; outline: as §1
A549 = assay: Cytotoxicity against human A549 cells up to 50 ug/ml after 48 hrs by SRB assay; type: functional, cell-based; outline: as §1
[7] = test system: Radical scavenging activity; assay: Antioxidant activity assessed as DPPH radical scavenging activity after 30 mins by micro plate reader; type: functional
Outline: (§5)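 DPPH assay: various compound concentrations brought to volume with ethanol, mixed with 0.1 mM ethanolic DPPH alongside vitamin C standard; shaken 30 min at 24 °C, absorbance read at 517 nm; concentration giving 50% decrease determined.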

Aspergillus niger [8] = assay: Antifungal activity against Aspergillus niger after 48 hrs by agar disk diffusion assay; type: functional; outline: as §4
Klebsiella pneumoniae [9] = assay: Antibacterial activity against Klebsiella pneumoniae at 100 ug/ml after 24 hrs by agar disk diffusion assay; type: functional; conditions: read-out: DIZ; outline: as §2
Enterococcus faecalis [10] = assay: Antibacterial activity against Enterococcus faecalis after 24 hrs by agar disk diffusion assay; type: functional; outline: as §3
Escherichia coli [11] = assay: Antibacterial activity against Escherichia coli at 100 ug/ml after 24 hrs by agar disk diffusion assay; type: functional; conditions: read-out: DIZ; outline: as §2
B16-F10 [12] = assay: Cytotoxicity against mouse B16F10 cells up to 50 ug/ml after 48 hrs by SRB assay; type: functional, cell-based; outline: as §1
Klebsiella pneumoniae [13] = assay: Antibacterial activity against Klebsiella pneumoniae after 24 hrs by agar disk diffusion assay; type: functional; outline: as §2
Candida albicans [14] = assay: Antifungal activity against Candida albicans after 48 hrs by agar disk diffusion assay; type: functional; outline: as §4
[15] = Cytotoxicity against human SK-MEL-12 cells up to 50 ug/ml after 48 hrs by SRB assay; type: functional, cell-based; outline: as §1
Aspergillus niger [16] = assay: Antifungal activity against Aspergillus niger at 100 ug/ml after 48 hrs by agar disk diffusion assay; type: functional; conditions: read-out: DIZ; outline: as §4
B16-F10 [17] = assay: Cytotoxicity against mouse B16F10 cells after 48 hrs by SRB assay; type: functional, cell-based; conditions: B16-F10, 48 h; outline: as §1
[18] = test system: Radical scavenging activity; assay: Antioxidant activity assessed as DPPH radical scavenging activity upto 600 mg/ml after 30 mins by micro plate reader; type: functional; outline: as §5
HCT-15 [19] = assay: Cytotoxicity against human HCT15 cells after 48 hrs by SRB assay; type: functional, cell-based; conditions: HCT-15, 48 h; outline: as §1
Aspergillus niger [20] = assay: Antifungal activity against Aspergillus niger at 50 ug/ml after 48 hrs by agar disk diffusion assay; type: functional; conditions: read-out: DIZ; outline: as §4
Escherichia coli [21] = assay: Antibacterial activity against Escherichia coli at 50 ug/ml after 24 hrs by agar disk diffusion assay; type: functional; conditions: read-out: DIZ; outline: as §2
Staphylococcus aureus [22] = assay: Antibacterial activity against Staphylococcus aureus at 50 ug/ml after 24 hrs by agar disk diffusion assay; type: functional; conditions: read-out: DIZ; outline: as §3
Candida albicans [23] = assay: Antifungal activity against Candida albicans at 50 ug/ml after 48 hrs by agar disk diffusion assay; type: functional; conditions: read-out: DIZ; outline: as §4
Klebsiella pneumoniae [24] = assay: Antibacterial activity against Klebsiella pneumoniae at 50 ug/ml after 24 hrs by agar disk diffusion assay; type: functional; conditions: read-out: DIZ; outline: as §2
Enterococcus faecalis [25] = assay: Antibacterial activity against Enterococcus faecalis at 50 ug/ml after 24 hrs by agar disk diffusion assay; type: functional; conditions: read-out: DIZ; outline: as §3
Klebsiella pneumoniae [26] = assay: Antibacterial activity against Klebsiella pneumoniae at 30 ug/ml after 24 hrs by agar disk diffusion assay; conditions: read-out: DIZ
Escherichia coli [27] = assay: Antibacterial activity against Escherichia coli at 30 ug/ml after 24 hrs by agar disk diffusion assay; conditions: read-out: DIZ
Enterococcus faecalis [28] = assay: Antibacterial activity against Enterococcus faecalis at 30 ug/ml after 24 hrs by agar disk diffusion assay; conditions: read-out: DIZ
Staphylococcus aureus [29] = assay: Antibacterial activity against Staphylococcus aureus at 30 ug/ml after 24 hrs by agar disk diffusion assay; conditions: read-out: DIZ
Candida albicans [30] = assay: Antifungal activity against Candida albicans AT 30 ug/ml after 48 hrs by agar disk diffusion assay; type: functional; conditions: read-out: DIZ
Outline: (§6)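 Agar well diffusion on Sabouraud dextrose agar; fungal strains obtained from a hospital. Compounds dissolved in DMSO, with DMSO as negative control and fluconazole ([…]) as positive control. Plates incubated at 28 ± 2 °C for 48 h. Activity taken as the diameter of the inhibition zone, in mm.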

Aspergillus niger [31] = assay: Antifungal activity against Aspergillus niger at 30 ug/ml after 48 hrs by agar disk diffusion assay; type: functional; conditions: read-out: DIZ; outline: as §6

CCOC(=O)c1c(N)nc2c(c1-c1ccccc1)CCc1c-2[nH]c2ccc(C)cc12
IC50 (SK-OV-3): Not Active
MIC (Escherichia coli [1]): 100 µg/mL (≈ 252 µM)
MIC (Staphylococcus aureus [2]): 100 µg/mL (≈ 252 µM)
zone of inhibition at 100 µg/mL (Candida albicans [3]): 2 mm
zone of inhibition at 100 µg/mL (Enterococcus faecalis [4]): 15 mm
zone of inhibition at 100 µg/mL (Staphylococcus aureus [5]): 14 mm
IC50 (HCT-15 [6]): Not Active
IC50 (A549): Not Active
IC50 [7]: 300.84 µg/mL (≈ 757 µM)
MIC (Aspergillus niger [8]): > 100 µg/mL
zone of inhibition at 100 µg/mL (Klebsiella pneumoniae [9]): 16 mm
MIC (Enterococcus faecalis [10]): 100 µg/mL (≈ 252 µM)
zone of inhibition at 100 µg/mL (Escherichia coli [11]): 13 mm
IC50 (B16-F10 [12]): Not Active
MIC (Klebsiella pneumoniae [13]): 100 µg/mL (≈ 252 µM)
MIC (Candida albicans [14]): > 100 µg/mL
IC50 [15]: Not Active
zone of inhibition at 100 µg/mL (Aspergillus niger [16]): 4 mm

Cc1ccc2[nH]c3c(c2c1)CCc1c-3nc(N)c(C#N)c1-c1ccc(N(C)C)cc1
IC50 (SK-OV-3): Not Active
MIC (Escherichia coli [1]): 50 µg/mL (≈ 127 µM)
IC50 (B16-F10 [17]): 34.6 µg/mL (≈ 87.9 µM)
Activity [18]: inactive
IC50 (HCT-15 [19]): 43.5 µg/mL (≈ 111 µM)
MIC (Staphylococcus aureus [2]): 50 µg/mL (≈ 127 µM)
zone of inhibition at 50 µg/mL (Aspergillus niger [20]): 5 mm
IC50 (A549): Not Active
zone of inhibition at 50 µg/mL (Escherichia coli [21]): 17 mm
zone of inhibition at 50 µg/mL (Staphylococcus aureus [22]): 17 mm
zone of inhibition at 50 µg/mL (Candida albicans [23]): 9 mm
MIC (Aspergillus niger [8]): > 100 µg/mL
MIC (Enterococcus faecalis [10]): 50 µg/mL (≈ 127 µM)
MIC (Klebsiella pneumoniae [13]): 50 µg/mL (≈ 127 µM)
zone of inhibition at 50 µg/mL (Klebsiella pneumoniae [24]): 18 mm
MIC (Candida albicans [14]): > 100 µg/mL
zone of inhibition at 50 µg/mL (Enterococcus faecalis [25]): 19 mm
IC50 [15]: Not Active

O=C(O)c1cn(C2CC2)c2cc(N3CCNCC3)c(F)cc2c1=O [CIPROFLOXACIN]
MIC (Escherichia coli [1]): 12.5 µg/mL (≈ 37.7 µM)
zone of inhibition at 30 µg/mL (Klebsiella pneumoniae [26]): 30 mm
zone of inhibition at 30 µg/mL (Escherichia coli [27]): 27 mm
MIC (Staphylococcus aureus [2]): 12.5 µg/mL (≈ 37.7 µM)
zone of inhibition at 30 µg/mL (Enterococcus faecalis [28]): 29 mm
zone of inhibition at 30 µg/mL (Staphylococcus aureus [29]): 28 mm
MIC (Enterococcus faecalis [10]): 12.5 µg/mL (≈ 37.7 µM)
MIC (Klebsiella pneumoniae [13]): 12.5 µg/mL (≈ 37.7 µM)

OC(Cn1cncn1)(Cn1cncn1)c1ccc(F)cc1F [FLUCONAZOLE]
zone of inhibition at 30 µg/mL (Candida albicans [30]): 22 mm
zone of inhibition at 30 µg/mL (Aspergillus niger [31]): 19 mm
MIC (Aspergillus niger [8]): 12.5 µg/mL (≈ 40.8 µM)
MIC (Candida albicans [14]): 12.5 µg/mL (≈ 40.8 µM)
